# Sampled rows, rich in hits. Any-hit rate of the full collection: about 2.9%.
# CHO parental Ca = counter-screen: ATP calcium response change in parental CHO cells; AID 463079; actives 0.63% (n = 330,000); inhibition, % at 5.6 µM; parental CHO-K1, ATP-induced calcium, Fluo-8 fluorescence;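 active = inhibition above that plate's mean sample inhibition plus 3 SD, cut at about 26% in these data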;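 also: 0% = ATP-challenged DMSO wells and 100% = DMSO wells without ATP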
#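 Material – parental CHO cells · Reagent – ATP stimulus · Compound – single nominal dose of 5.6 µM per compound · Detection – Fluo-8 fluorescence · Read-out basis – percent inhibition of calcium signal · Controls – ATP-challenged DMSO wells low, unchallenged DMSO wells high · Repeats – no replicates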
# OX1R antag-1 = blocks the human orexin 1 receptor; actives 1.8% (n = 330,000); OX1R-expressing cells, FRET antagonist read-out; inhibition, % at 6.6 µM; in the data active = inhibition mostly above about 38%, no sharp cut-off; inactive = mostly below about 40%;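 also: 0% = agonist challenge alone and 100% = reference antagonist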
# Target sequence (O43613 whole entry, looked up): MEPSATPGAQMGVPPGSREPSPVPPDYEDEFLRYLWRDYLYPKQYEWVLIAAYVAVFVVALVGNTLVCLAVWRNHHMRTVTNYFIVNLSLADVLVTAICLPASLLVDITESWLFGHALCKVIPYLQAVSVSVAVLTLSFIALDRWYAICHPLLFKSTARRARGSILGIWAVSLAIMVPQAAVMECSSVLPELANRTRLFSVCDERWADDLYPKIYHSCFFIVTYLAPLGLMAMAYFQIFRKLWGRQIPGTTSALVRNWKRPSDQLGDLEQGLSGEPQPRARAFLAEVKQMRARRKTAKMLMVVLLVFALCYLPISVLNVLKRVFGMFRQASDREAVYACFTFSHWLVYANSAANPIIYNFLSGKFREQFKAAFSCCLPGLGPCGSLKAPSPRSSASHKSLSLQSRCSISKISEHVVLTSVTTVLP
# M1 PAM parental = nonselective activator or artifact in parental CHO-K1 calcium assay. ATP EC20, Fluo-8 calcium fluorescence; 0% at ATP EC20, 100% at ATP max. activation, % at 3 µM. actives 0.02% (n = 360,000). AID 602247;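 active = activation above the run cutoff, the mean activation of all test compounds plus 3 SD, cut at about 40% in these data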;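 also: peak over basal fluorescence ratio in a 140 s read after ATP addition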
# M1 ag parental = nonselective activator or artifact in parental CHO-K1 cells. Fluo-8 calcium fluorescence; scaled to maximal ATP response, vehicle zero. activation, % at 3 µM. AID 602248. actives 0.48% (n = 360,000); in the data active = activation above about 15%;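 also: untransfected CHO-K1 host cells lacking M1 receptor as counterscreen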
# OX1R antag-2 = antagonists of human orexin 1 receptor; inhibition, % at 5 µM; O43613; AID 434989; actives 0.43% (n = 330,000); CHO/OX1R cells, Fluo-8 calcium fluorescence, orexin A;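 active = inhibition above its plate's threshold, mean inhibition of all tested compounds on the plate plus 3 SD, cut at about 37% in these data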;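 also: 0% = orexin A challenge wells and 100% = SB-334867-A antagonist wells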
# CHO-K1 Ca antag = counter-screen for M1 antagonists: effect in parental CHO-K1 cells | inhibition, % at 3 µM | ATP-induced calcium, Fluo-8 fluorescence | actives 0.6% (n = 360,000);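 active = inhibition above a per-plate cutoff, the plate's mean sample inhibition plus 3 SD, cut at about 24% in these data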;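 also: 0% = DMSO plus EC80 ATP and 100% = DMSO alone without ATP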
# * hit, by the source's call; nt = not tested or not shown.
SMILES,CHO parental Ca,OX1R antag-1,M1 PAM parental,M1 ag parental,OX1R antag-2,CHO-K1 Ca antag
CCS(=O)c1ccccc1C(=O)OCC(=O)Nc1ccc2ccccc2c1 (stereo not drawn),38.8*,8.7,-1.2,11.7,-10.6,-15.3
Cc1cccc(C)c1NC(=O)CNC(=O)CCCN1C(=O)c2cccc3cccc(c23)C1=O,-25.9,18.4,-4.5,0.0,-33.7,-13.7
Cc1cccc(-n2nnc(C(=O)Nc3ccc(F)cc3)c2N)c1,0.8,25.1,19.3,2.0,-14.6,-10.6
CCC1CCCCN1C(=O)CCNC(=O)Cn1cnc2ccccc2c1=O (stereo not drawn),-12.3,15.6,15.3,1.1,-17.8,-6.5
Cc1noc(C)c1S(=O)(=O)N1CCN(c2ccc(Cl)cc2)CC1,-8.2,3.0,12.8,0.5,-7.9,-11.5
CN(Cc1ccc(Cl)c(Cl)c1)C(c1cc2ccccc2o1)c1nnnn1C(C)(C)C (stereo not drawn),nt,nt,23.0,0.2,nt,-19.2
COc1ccc(CC(C)CC(=O)Nc2ccc(OC)cc2)cc1 (stereo not drawn),-8.9,8.0,-4.0,0.1,-19.4,-0.6
O=C(COC(=O)c1ccc([N+](=O)[O-])s1)c1ccc[nH]1,-6.8,60.7*,-4.2,1.9,15.8,2.9
Cc1ccc(C)c(NC(=O)CN(C)C(=O)Cc2coc3cc(C)c(C)cc23)c1,-11.6,22.6,-4.1,0.1,-14.8,-12.0
COc1ccc(C2/C=C\CN(S(=O)(=O)c3ccc(C)cc3)CC(=O)N2Cc2cccc(F)c2)cc1 (stereo not drawn),-14.3,49.6*,-14.9,-1.1,44.3,5.3
CCCS(=O)(=O)NC(=O)C1(C)CCCN(C(=O)c2c(OC)cccc2OC)C1 (stereo not drawn),nt,nt,14.2,0.0,nt,-5.6
CCc1nc2n(n1)C(O)c1cc([N+](=O)[O-])ccc1S2 (stereo not drawn),-8.1,46.1*,0.8,0.2,-10.4,-3.4
CCN(CC)c1ccc(-c2c(C#N)c(N)nc(OC)c2C#N)cc1,36.0*,17.4,14.8,4.8,5.0,11.8
S=c1cn[nH]c2ccccc12,nt,nt,14.0,0.8,nt,-9.1
COc1ccc(OC)c(Nc2cc3ccccc3c(=O)[nH]2)c1,-10.9,68.3*,11.3,0.7,-21.5,-11.5
CCOc1ccc(NC(=O)c2ccc(F)c(S(=O)(=O)N3CCCC3)c2)cc1,nt,nt,-10.7,7.0,nt,24.2*
O=C1C2C3C=CC(CC3)C2S(=O)(=O)C2C3C=CC(CC3)C12 (stereo not drawn),nt,nt,24.2,1.0,nt,-10.4
CC1CCN(C(=O)c2ccc3c(c2NCCO)C(=O)c2ccccc2C3=O)CC1,-24.8,44.3,14.9,5.2,-22.5,-13.5
CN(C)C(CNC(=S)Nc1ccccc1)c1cccnc1 (stereo not drawn),-1.5,0.1,20.1,0.2,-7.6,-7.2
Cc1[nH][nH]c(=O)c1N=Nc1ccc(F)cc1,-9.4,16.3,13.3,0.1,-28.4,-11.4
COCCNC(=O)C(c1ccc(O)cc1)N(Cc1cccs1)C(=O)CCC(=O)Nc1ccccn1 (stereo not drawn),0.2,33.4,3.4,0.4,-5.8,-8.7
CC1CCN(CCNC(=O)C2CCCN(S(=O)(=O)c3cccc4nonc34)C2)CC1 (stereo not drawn),-0.5,69.9*,19.9,0.2,-19.1,-13.8
CCC(=O)N1CCCC(C)(C(=O)Nc2ccc3oc(CC)nc3c2)C1 (stereo not drawn),nt,nt,-10.9,-0.3,nt,5.3
C/C(N)=C(/C#N)C(=O)CSc1nc2cc(Cl)ccc2s1,-8.3,55.6*,-0.9,9.4,-13.5,3.8
Cc1ccc([C@@H]2CC=C(C(=O)O)[C@H](c3ccc(Cl)cc3)N2S(=O)(=O)c2ccc(C)cc2)cc1,-8.3,46.1,13.8,-0.3,-17.0,-15.1
SMILES,CHO parental Ca,OX1R antag-1,M1 PAM parental,M1 ag parental,OX1R antag-2,CHO-K1 Ca antag
O=C(O)c1cc(Nc2cc(Cl)c3nonc3c2[N+](=O)[O-])ccc1O,-0.8,24.4,11.1,0.0,-17.4,-8.6
CSC(=Nc1cccc(C)c1)NC#N,5.1,17.2,1.6,-0.3,-13.1,-0.6
COc1ccc(NC(=O)c2c(F)c(F)c(F)c(F)c2F)cc1Cl,-8.6,18.7,-5.6,1.9,-8.6,31.9*
CCOC(=O)c1c(NC(=O)CN2C(=O)NC3(CCCCC3C)C2=O)sc(C)c1CC (stereo not drawn),-29.2,22.5,-16.2,22.6*,-31.9,16.2
COc1ccc(-c2cc3c(c4c2ccn4C)C2CCC3C2)cc1F (stereo not drawn),nt,nt,2.5,-0.2,nt,23.9*
O=C(NC(=S)NNC(=O)c1cccs1)c1ccccc1,3.0,3.9,-12.9,0.1,-3.5,1.5
O=[N+]([O-])c1ccc(-c2ccc(C=Nc3cccc4ccccc34)o2)cc1,4.9,47.9*,15.6,0.8,-2.6,-27.8
Cc1coc2c1c(C)cc1oc(=O)c(CC(=O)N[C@@H](C)C(=O)O)c(C)c12,nt,nt,10.9,0.6,nt,-8.2
CCc1nnc(NS(=O)(=O)c2ccc(Nc3ccc4nonc4c3[N+](=O)[O-])cc2)s1,-8.2,49.4*,-16.9,-0.8,-19.6,29.4*
COc1ccc(NC(=O)CSCC(=O)Oc2c(OC)cccc2OC)cc1,-1.2,16.3,2.4,1.0,-11.6,-7.7
CC1(C)CC(=O)C=C(Nc2ccc([N+](=O)[O-])cc2)C1,-8.0,28.5*,5.1,1.9,-15.6,-4.7
NNC(=O)c1[nH]c2ccc([N+](=O)[O-])cc2c1-c1ccccc1,-1.2,6.6,11.2,2.5,-23.5,-9.4
O=CN1N=C(c2ccccc2)CC1c1ccccc1[N+](=O)[O-] (stereo not drawn),-6.3,15.2,14.7,0.4,-20.4,-1.2
O=C(CCN1C(=O)NC2(CCCC2)C1=O)Nc1ccc(-c2nc3ccccc3s2)cc1,-7.0,15.1,-0.1,12.2,-6.0,-3.2
CN(C)c1ccc(C(=O)Nc2nc3c(s2)CCCC3)cc1,-0.7,52.0*,3.4,1.4,-10.6,12.5
O=C(NCc1ccco1)C(Cc1ccccc1)NS(=O)(=O)c1cccc2nsnc12 (stereo not drawn),-21.2,50.8*,17.5,0.0,-18.3,-8.2
COc1ccc(C(=O)NCC(=O)OCC(=O)NC2CCCCCC2)cc1,-10.9,10.6,-17.6,0.5,-20.5,4.4
COc1ccccc1NC(=S)NC(NC(=O)CC(C)C)C(Cl)(Cl)Cl (stereo not drawn),-11.3,14.6,10.0,2.3,-23.6,-17.6
O=C1c2ccccc2S(=O)(=O)c2cc(N3CCOCC3)ccc21,-16.5,56.0*,-0.8,-0.1,-22.5,1.0
COCCCC1CCN(C(=O)C2CCC(=O)N(CC3CCCCC3)C2)CC1 (stereo not drawn),nt,nt,0.5,1.3,nt,-5.6
COc1cc(SSc2cc(OC)cc([N+](=O)[O-])c2N)c(N)c([N+](=O)[O-])c1,-11.0,17.9,-6.2,1.8,-10.6,-15.6
